Screening results: PubChem, several laboratories
SENP1 FRET inh: inhibitors of human SENP1 SUMO protease catalytic domain; Q9P0U3; recombinant SENP1 catalytic domain, CyPet-SUMO1-YPet FRET cleavage; inhibition, % at 10 µM; 360,000 compounds, 0.21% hits;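 active = inhibition at least 30% at 10 µM, raw YFP signal under a set limit, fluorescence ratio 0.5 to 1.5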
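material = recombinant human SENP1 catalytic domain, His6-tagged | quantity = 20 pM enzyme | reagent = 25 nM SUMO1 FRET substrate | compound dosing = 10 µM single point, 0.5% DMSO | timing = 50 min enzyme reaction, room temperature, light-protected | detection = FRET, CFP and YFP emission | control set = no-enzyme low, enzyme-DMSO high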
HSP90 refold inh: HSP90 refolding inhibition in rabbit reticulocyte lysate; luciferase refolding luminescence, 3 h; inhibition, % at 5.6 µM; 290,000 compounds, 0.91% hits; AID 1789;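 active = inhibition above the screen-wide mean plus 3 SD, computed separately per campaign, cut at about 16% in these data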;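 note: inhibitors lower the luminescence because luciferase stays unfolded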
SENP7 block: inhibitors of human SENP7 protease. inhibition, % at 5 µM. 330,000 compounds, 1.5% hits. Q9BQF6. recombinant SENP7, Z-RLRGG-aminoluciferin luminescence, 40 min;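 active = inhibition above about 50% at the single test dose, limit read from the data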
Target sequence (Q9BQF6 706-1050 limits assumed): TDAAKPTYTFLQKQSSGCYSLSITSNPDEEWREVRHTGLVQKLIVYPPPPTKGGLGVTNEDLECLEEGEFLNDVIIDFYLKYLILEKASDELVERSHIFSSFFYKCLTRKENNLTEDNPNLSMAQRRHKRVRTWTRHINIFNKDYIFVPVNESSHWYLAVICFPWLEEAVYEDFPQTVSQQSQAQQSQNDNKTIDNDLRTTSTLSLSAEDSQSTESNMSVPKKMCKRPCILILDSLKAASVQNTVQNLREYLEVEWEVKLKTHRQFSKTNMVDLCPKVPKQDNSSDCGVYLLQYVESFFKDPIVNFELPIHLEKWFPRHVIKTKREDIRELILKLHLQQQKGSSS
SENP8 block-1: SENP8 protease inhibition; inhibition, % at 10 µM; purified SENP8, Z-RLRGG-aminoluciferin cleavage, luminescence; AID 2540; 330,000 compounds, 1.2% hits; Q96LD8; in the data active = inhibition above about 50%
SENP8 block-2: inhibitors of human SENP8 protease | 360,000 compounds, 0.64% hits | recombinant SENP8, Nedd8 substrate fluorescence | AID 602440 | Q96LD8 | inhibition, % at 20 µM; in the data active = inhibition mostly above about 40%, no sharp cut-off; inactive = mostly below about 27%
SENP6 inh: blocks the human protease SENP6; Q9GZR1; AID 2599; Recombinant SENP6 catalytic domain, aminoluciferin luminescence; 330,000 compounds, 1.8% hits; inhibition, % at 10 µM;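 active = inhibition above about 50% at the single tested dose, limit read from the data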
SENP8 conf-1: human SENP8 inhibition, confirmed. AID 488912. Recombinant SENP8, Z-RLRGG-aminoluciferin luminescence, 60 min. inhibition, % at 12.5 µM. shares compounds with SENP7 block. 6,200 compounds, 40% hits;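 active = mean inhibition across replicates above about 50%, limit read from the data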
SENP6 confirm: human SENP6 inhibition, confirmed | shares compounds with SENP7 block | recombinant SENP6, Z-RLRGG-aminoluciferin luminescence | inhibition, % at 12.5 µM | 6,200 compounds, 58% hits | AID 488915
SENP7 conf: confirmation of human SENP7 protease inhibitors | recombinant SENP7, Z-RLRGG-aminoluciferin luminescence, 40 min | inhibition, % at 12.5 µM | 6,200 compounds, 69% hits | shares compounds with SENP7 block
Casp3 SENP sel: inhibits human caspase-3 in SENP selectivity test; purified caspase-3, Z-DEVD-aminoluciferin luminescence, 60 min; shares compounds with SENP7 block; inhibition, % at 12.5 µM; 6,200 compounds, 60% hits; AID 488918;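 active = mean inhibition above about 50%, limit read from the data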
SENP luc ctr: counter-screen for SENP inhibitors: luminescence interference; shares compounds with SENP7 block; Pre-incubated SENP8/Z-RLRGG-aminoluciferin, luciferase luminescence interference; inhibition, % at 12.5 µM; 6,200 compounds, 39% hits;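 active = mean inhibition above about 50% when retested at one dose, limit read from the data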
SENP8 conf-2: SENP8 (human) inhibition, single concentration confirmation | purified SENP8, Nedd8-AMC/pro-Nedd8 cleavage fluorescence, 30 min | inhibition, % at 25 µM | shares compounds with SENP8 block-2 | 1,400 compounds, 15% hits; in the data active = inhibition mostly above about 39%, no sharp cut-off; inactive = mostly below about 34%
SENP1 inh conf: confirmation of human SENP1 SUMO protease inhibitors; inhibition, % at 10 µM; 520 compounds, 34% hits; recombinant SENP1, CyPet-SUMO1-YPet FRET cleavage; shares compounds with SENP1 FRET inh; AID 651678; in the data active = inhibition mostly above about 35%, no sharp cut-off; inactive = mostly below about 32%
SENP1 kin conf: SENP1 (human) inhibition, kinetic confirmation | recombinant SENP1, CyPet-SUMO1-YPet FRET kinetic cleavage | inhibition, % at 10 µM | AID 651690 | 520 compounds, 26% hits | shares compounds with SENP1 FRET inh; in the data active = inhibition mostly above about 32%, no sharp cut-off; inactive = mostly below about 29%
A number is an active result; - = inactive; . = no result given. Sampled rows, rich in hits. Any-hit rate of the full collection: about 2.9%.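 Rule for the calls, unless noted: active = mean inhibition above about 50% in the one-dose retest (limit read from the data); inactive = the rest.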

SMILES	SENP1 FRET inh	HSP90 refold inh	SENP7 block	SENP8 block-1	SENP8 block-2	SENP6 inh	SENP8 conf-1	SENP6 confirm	SENP7 conf	Casp3 SENP sel	SENP luc ctr	SENP1 inh conf	SENP1 kin conf	others
CN1C(=O)/C(=C/c2ccc(OC(=O)c3ccco3)cc2)SC1=S	46	-	79	75	-	73	-	-	-	-	-	-	-
O=C(Nc1ccc2c(c1)C(=O)NC2=O)c1ccc(Cl)s1	-	-	-	-	-	-	.	.	.	.	.	.	.
O=C(N/N=C/c1ccc(N2CCOCC2)cc1)c1cccs1	32	-	76	63	-	74	67	69	92	90	70	-	-
Nc1nn(-c2ccccc2)c2ccc([N+](=O)[O-])cc12	32	-	75	54	-	72	75	72	91	85	73	-	-
CCOC(=O)C1=C(COC(=O)CNS(=O)(=O)c2ccc(C)c(C)c2)NC(=O)NC1C (centres undefined)	-	.	.	.	-	.	.	.	.	.	.	.	.
OCCNC(=S)Nc1ccc2nsnc2c1	36	-	-	61	-	82	-	-	-	-	-	-	-
CCOc1ccc(CCNC(=O)Cn2nc(C)c3c(C)n(-c4ccccc4)nc3c2=O)cc1OCC	-	-	-	-	-	-	.	.	.	.	.	.	.
O=C(Nc1cccc(NC(=O)c2cccs2)c1)c1ccco1	-	-	-	-	-	-	.	.	.	.	.	.	.
O=C(CN1CCN(c2ccccn2)CC1)Nc1ccc([N+](=O)[O-])cc1C(=O)Nc1ccccc1F	-	-	-	-	-	-	.	.	.	.	.	.	.
Brc1ccccc1/C=N/Nc1ccccn1	44	-	86	-	-	-	-	-	-	-	-	-	-
CCN1C(=O)/C(=C/C=C2/Sc3ccccc3N2CCO)SC1=S	-	-	-	-	-	-	.	.	.	.	.	.	.
CCCC1=Nc2cc(C(=O)N3CCN(c4ccccn4)CC3)ccc2Sc2ccc(C)cc21	-	-	-	-	-	-	.	.	.	.	.	.	.
CCC(CC)CN1C(N(C)C)=NC[C@@H]1CC(C)C	-	.	-	-	-	-	.	.	.	.	.	.	.
O=C(Nc1ccc2c(c1)OCO2)C(=O)c1c[nH]c2ccccc12	31	-	81	-	-	-	-	-	79	75	-	-	32
Cc1nn(-c2ccccc2)c(Cl)c1/C=N/Nc1nc2ccccc2n1C	33	-	65	54	-	-	-	-	93	68	-	-	-
CS(=O)(=O)c1ccc2nc(NC(=O)c3ccccc3Cl)sc2c1	-	-	-	-	-	-	.	.	.	.	.	.	.
NC(=O)c1nnsc1-c1ccco1	-	.	.	.	-	.	.	.	.	.	.	.	.
CN1C(=O)/C(=C\c2ccc(OC(=O)c3ccco3)cc2)SC1=S	44	-	72	-	-	74	-	-	-	-	-	-	-
Cc1cc2cc(C#N)c(SCC(=O)Nc3nonc3C)nc2cc1C	65	-	-	-	-	99	-	-	-	-	-	-	-
Cc1ccccc1N1C(=O)Cc2ccccc2C1=O	-	-	-	-	88	67	-	57	-	-	-	.	.	SENP8 conf-2=-
